Results on five compounds are retold here after ChEMBL document CHEMBL3352338, “Development and biological evaluation of potent and selective c-KIT(D816V) inhibitors” (J Med Chem, 2014).

Test [1] concerns the target Mast/stem cell growth factor receptor Kit (Homo sapiens, UniProt P10721, D816V). As to the kind of experiment: Inhibition of c-KIT D816V mutant (unknown origin).
Test [2] addresses T1, Mast/stem cell growth factor receptor Kit (Homo sapiens, UniProt P10721). Briefly: Inhibition of wild type c-KIT (unknown origin).
The nature of test [3]: Antiproliferative activity against human HMC-1.2 cells carrying V560G, D816V mutant assessed as cell growth inhibition by MTT assay. The class given is functional, cell-based. Put shortly: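 Cell viability by MTT assay in imatinib-resistant HMC-1.2 human mast cells (V560G, D816V), 48 h exposure across a range of concentrations.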
The target of test [4] is T1, Mast/stem cell growth factor receptor Kit. As to the kind of experiment: Inhibition of c-KIT (unknown origin) at 1 uM by KINOMEscanning/auto inhibition assay; values are per cent of control.
The target of test [5] is Cyclin-dependent kinase 4 (Homo sapiens) (UniProt P11802). As to the kind of experiment: Inhibition of CDK4 (unknown origin) at 1 uM by KINOMEscanning assay relative to control; values are per cent of control.
Test [6] has as its target Cyclin-dependent kinase 9 (Homo sapiens) (UniProt P50750). As to the kind of experiment: Inhibition of CDK9 (unknown origin) at 1 uM by KINOMEscanning assay relative to control; values are per cent of control.
Test [7] addresses Dual specificity mitogen-activated protein kinase kinase 1 (Homo sapiens) (UniProt Q02750). As to the kind of experiment: Inhibition of MEK1 (unknown origin) at 1 uM by KINOMEscanning assay relative to control; values are per cent of control.
The target in test [8] is T2, Serine/threonine-protein kinase 17A (Homo sapiens) (UniProt Q9UEE5).
T2 sequence (whole entry): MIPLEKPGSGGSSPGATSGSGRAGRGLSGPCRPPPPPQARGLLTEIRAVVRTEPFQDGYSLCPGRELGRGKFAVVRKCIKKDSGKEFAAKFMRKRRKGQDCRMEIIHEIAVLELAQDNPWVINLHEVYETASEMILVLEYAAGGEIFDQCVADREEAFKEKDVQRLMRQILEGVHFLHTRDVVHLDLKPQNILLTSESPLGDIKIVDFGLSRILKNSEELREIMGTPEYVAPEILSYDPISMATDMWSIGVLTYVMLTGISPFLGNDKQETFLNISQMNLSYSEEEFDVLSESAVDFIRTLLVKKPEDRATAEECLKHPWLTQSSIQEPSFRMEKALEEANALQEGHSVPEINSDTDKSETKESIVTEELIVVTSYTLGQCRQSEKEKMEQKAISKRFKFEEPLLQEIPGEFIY
As to the kind of experiment: Inhibition of DRAK1 (unknown origin) at 1 uM by KINOMEscanning assay relative to control; values are per cent of control.

Test [9] has as its target Insulin-like growth factor 1 receptor (Homo sapiens) (UniProt P08069). Briefly: Inhibition of IGF1R (unknown origin) at 1 uM by KINOMEscanning assay relative to control; values are per cent of control.
The target in test [10] is T3, Inhibitor of nuclear factor kappa-B kinase subunit beta (Homo sapiens) (UniProt O14920).
T3 sequence (whole entry): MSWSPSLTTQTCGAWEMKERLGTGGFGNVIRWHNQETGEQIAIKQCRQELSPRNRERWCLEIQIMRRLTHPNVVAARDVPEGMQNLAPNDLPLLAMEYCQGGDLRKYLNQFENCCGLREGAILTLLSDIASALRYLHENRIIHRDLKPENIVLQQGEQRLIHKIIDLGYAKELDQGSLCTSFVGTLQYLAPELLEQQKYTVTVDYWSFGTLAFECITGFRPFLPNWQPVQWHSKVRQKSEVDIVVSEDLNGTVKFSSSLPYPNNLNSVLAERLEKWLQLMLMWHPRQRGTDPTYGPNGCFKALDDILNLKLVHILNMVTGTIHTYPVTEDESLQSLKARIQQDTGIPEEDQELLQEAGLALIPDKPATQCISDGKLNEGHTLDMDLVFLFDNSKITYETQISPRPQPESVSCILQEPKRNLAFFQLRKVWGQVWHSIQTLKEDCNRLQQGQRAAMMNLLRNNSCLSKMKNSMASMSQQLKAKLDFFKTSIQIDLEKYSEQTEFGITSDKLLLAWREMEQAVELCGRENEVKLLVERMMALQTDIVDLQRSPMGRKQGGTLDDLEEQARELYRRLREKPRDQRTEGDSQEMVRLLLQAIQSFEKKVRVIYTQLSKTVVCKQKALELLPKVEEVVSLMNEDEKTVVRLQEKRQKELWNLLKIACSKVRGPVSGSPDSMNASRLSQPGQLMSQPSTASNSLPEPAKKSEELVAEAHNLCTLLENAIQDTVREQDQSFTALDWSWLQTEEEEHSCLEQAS
Briefly: Inhibition of IKKbeta (unknown origin) at 1 uM by KINOMEscanning assay relative to control; values are per cent of control.

Test [11] addresses Mitogen-activated protein kinase 14 (Homo sapiens) (UniProt Q16539). Briefly: Inhibition of p38alpha (unknown origin) at 1 uM by KINOMEscanning assay relative to control; values are per cent of control.
Test [12] concerns the target Platelet-derived growth factor receptor alpha (Homo sapiens) (UniProt P16234). As to the kind of experiment: Inhibition of PDGFRalpha (unknown origin) at 1 uM by KINOMEscanning assay relative to control; values are per cent of control.
Test [13] relates to Hepatocyte growth factor receptor (Homo sapiens), P08581 [M1250T]. As to the kind of experiment: Inhibition of MET M1250T mutant (unknown origin) at 1 uM by KINOMEscanning assay relative to control; values are per cent of control.
In test [14] the test system is Mast/stem cell growth factor receptor Kit (Homo sapiens), P10721 [D816H]. As to the kind of experiment: Inhibition of c-KIT D816H mutant (unknown origin) at 1 uM by KINOMEscanning assay relative to control; values are per cent of control.
In test [15] the target is Phosphatidylinositol 4,5-bisphosphate 3-kinase catalytic subunit alpha isoform (Homo sapiens, UniProt P42336). Briefly: Inhibition of PI3Kalpha (unknown origin).
Test [16] is described as follows: Cell cycle arrest in human HMC-1.2 cells assessed as accumulation at sub-G1 phase after 24 hrs by flow cytometric analysis. The class given is functional, cell-based. Put shortly: (§1)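 HMC-1.2 cells exposed to increasing concentrations for 24 h; cell cycle distribution (SubG1/G1 fraction) measured by flow cytometry.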
A short description of test [17]: Cell cycle arrest in human HMC-1.2 cells assessed as accumulation at G1 phase after 24 hrs by flow cytometric analysis. The class given is functional, cell-based. Put shortly: as §1
The nature of test [18]: Induction of apoptosis in human HMC-1.2 cells assessed as apoptotic cells at 0.1 uM after 48 hrs by TUNEL staining (reference value: 0.849%). It counts as functional.
In test [19] the target is T1, Mast/stem cell growth factor receptor Kit. The following applies: 5 uM.

The source made the active and inactive calls. The calls are words filed in the database; no cut-off is given here.

Chain of Insulin-like growth factor 1 receptor (Homo sapiens) (P08069 31-736 limits assumed): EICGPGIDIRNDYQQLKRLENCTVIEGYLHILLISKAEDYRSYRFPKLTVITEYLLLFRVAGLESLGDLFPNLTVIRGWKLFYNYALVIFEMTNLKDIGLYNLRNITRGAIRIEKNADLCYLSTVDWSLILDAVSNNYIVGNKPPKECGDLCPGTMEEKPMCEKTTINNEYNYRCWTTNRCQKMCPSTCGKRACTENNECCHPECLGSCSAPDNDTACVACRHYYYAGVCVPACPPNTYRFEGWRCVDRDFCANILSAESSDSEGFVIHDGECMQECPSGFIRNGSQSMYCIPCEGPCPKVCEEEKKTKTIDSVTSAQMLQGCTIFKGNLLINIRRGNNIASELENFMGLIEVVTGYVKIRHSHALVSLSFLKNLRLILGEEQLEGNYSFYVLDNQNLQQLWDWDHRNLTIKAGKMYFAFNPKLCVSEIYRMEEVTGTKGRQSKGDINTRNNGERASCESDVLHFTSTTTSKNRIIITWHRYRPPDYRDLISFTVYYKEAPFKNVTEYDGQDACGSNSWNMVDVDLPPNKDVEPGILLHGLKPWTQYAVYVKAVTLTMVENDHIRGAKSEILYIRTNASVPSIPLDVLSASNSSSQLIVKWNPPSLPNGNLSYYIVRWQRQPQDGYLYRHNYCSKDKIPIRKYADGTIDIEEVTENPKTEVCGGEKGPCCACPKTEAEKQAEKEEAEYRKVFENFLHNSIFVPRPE
Chain of Insulin-like growth factor 1 receptor (Homo sapiens) (P08069 741-1367 limits assumed): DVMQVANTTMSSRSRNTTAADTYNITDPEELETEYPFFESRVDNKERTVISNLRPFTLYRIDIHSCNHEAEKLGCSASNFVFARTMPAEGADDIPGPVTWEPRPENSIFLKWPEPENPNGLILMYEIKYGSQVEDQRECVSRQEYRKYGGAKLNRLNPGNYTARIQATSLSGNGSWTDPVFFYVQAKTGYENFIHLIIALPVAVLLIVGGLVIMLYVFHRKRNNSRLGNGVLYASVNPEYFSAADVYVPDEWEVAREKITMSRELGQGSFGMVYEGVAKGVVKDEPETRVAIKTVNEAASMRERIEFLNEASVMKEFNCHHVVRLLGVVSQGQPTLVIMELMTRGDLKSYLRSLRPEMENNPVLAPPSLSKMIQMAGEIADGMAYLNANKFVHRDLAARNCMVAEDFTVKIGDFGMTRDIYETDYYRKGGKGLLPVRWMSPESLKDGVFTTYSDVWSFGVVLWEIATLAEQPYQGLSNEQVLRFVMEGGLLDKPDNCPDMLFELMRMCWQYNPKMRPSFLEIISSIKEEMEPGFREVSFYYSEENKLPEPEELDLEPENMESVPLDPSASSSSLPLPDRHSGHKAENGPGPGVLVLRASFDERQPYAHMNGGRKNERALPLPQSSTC
T1 sequence (P10721 whole entry): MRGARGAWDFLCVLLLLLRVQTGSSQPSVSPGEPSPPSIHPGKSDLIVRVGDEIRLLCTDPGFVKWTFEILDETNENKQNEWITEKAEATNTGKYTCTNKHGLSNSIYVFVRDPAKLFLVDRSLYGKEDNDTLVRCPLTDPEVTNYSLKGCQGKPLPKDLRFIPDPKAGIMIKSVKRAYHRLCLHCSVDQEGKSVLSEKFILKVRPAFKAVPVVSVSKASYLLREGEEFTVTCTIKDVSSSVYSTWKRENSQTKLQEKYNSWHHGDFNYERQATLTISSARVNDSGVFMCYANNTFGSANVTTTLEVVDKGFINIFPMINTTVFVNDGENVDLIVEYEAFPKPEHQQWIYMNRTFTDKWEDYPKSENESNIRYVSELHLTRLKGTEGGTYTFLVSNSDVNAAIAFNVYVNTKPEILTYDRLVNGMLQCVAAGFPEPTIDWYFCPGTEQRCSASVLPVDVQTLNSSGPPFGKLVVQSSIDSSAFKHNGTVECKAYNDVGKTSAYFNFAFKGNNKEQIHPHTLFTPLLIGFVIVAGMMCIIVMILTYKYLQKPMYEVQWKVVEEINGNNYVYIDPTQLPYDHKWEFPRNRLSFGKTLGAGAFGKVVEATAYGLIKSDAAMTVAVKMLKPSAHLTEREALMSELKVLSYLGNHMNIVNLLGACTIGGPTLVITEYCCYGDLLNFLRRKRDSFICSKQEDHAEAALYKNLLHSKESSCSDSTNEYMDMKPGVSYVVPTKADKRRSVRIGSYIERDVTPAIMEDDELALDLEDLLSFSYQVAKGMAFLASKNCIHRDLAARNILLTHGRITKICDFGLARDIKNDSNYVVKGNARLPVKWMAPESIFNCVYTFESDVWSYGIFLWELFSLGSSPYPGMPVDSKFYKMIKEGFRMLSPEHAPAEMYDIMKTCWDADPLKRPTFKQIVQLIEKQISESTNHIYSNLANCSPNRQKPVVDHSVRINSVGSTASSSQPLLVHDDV
Chain of Mast/stem cell growth factor receptor Kit (Homo sapiens, UniProt P10721, D816V) (P10721 26-976 D816V limits assumed): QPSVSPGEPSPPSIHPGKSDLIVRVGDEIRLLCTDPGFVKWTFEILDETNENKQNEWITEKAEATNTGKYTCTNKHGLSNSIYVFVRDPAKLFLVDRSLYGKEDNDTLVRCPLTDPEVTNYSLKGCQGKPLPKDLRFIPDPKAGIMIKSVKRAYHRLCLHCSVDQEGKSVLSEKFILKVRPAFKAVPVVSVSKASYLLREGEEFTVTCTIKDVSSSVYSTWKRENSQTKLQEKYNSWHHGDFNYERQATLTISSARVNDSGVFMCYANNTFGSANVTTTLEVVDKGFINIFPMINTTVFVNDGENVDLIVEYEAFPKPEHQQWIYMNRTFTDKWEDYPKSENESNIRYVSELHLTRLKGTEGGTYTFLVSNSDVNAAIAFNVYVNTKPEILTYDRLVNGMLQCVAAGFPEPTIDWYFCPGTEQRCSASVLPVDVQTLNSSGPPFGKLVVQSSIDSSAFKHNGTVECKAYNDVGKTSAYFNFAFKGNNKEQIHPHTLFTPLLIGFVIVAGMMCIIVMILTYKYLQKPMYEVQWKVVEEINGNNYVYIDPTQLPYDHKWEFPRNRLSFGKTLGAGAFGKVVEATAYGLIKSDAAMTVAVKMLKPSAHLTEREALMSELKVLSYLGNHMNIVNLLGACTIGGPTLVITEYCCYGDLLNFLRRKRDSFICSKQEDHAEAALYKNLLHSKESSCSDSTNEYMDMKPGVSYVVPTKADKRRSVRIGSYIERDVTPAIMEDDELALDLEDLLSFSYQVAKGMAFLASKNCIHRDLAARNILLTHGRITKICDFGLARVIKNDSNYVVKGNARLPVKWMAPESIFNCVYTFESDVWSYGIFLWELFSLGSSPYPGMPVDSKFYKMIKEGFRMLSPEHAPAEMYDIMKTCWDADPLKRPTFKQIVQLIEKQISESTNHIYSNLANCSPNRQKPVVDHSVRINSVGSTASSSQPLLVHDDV
Chain of Cyclin-dependent kinase 4 (Homo sapiens) (P11802 whole entry): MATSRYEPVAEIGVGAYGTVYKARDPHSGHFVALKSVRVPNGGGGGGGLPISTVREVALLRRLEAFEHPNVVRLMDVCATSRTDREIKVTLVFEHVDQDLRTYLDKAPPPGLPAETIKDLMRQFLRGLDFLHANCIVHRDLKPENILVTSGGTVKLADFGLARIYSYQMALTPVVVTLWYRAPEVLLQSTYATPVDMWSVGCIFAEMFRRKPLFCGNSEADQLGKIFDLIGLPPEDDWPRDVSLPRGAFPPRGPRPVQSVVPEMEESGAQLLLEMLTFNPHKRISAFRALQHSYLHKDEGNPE
Chain of Platelet-derived growth factor receptor alpha (Homo sapiens) (P16234 whole entry): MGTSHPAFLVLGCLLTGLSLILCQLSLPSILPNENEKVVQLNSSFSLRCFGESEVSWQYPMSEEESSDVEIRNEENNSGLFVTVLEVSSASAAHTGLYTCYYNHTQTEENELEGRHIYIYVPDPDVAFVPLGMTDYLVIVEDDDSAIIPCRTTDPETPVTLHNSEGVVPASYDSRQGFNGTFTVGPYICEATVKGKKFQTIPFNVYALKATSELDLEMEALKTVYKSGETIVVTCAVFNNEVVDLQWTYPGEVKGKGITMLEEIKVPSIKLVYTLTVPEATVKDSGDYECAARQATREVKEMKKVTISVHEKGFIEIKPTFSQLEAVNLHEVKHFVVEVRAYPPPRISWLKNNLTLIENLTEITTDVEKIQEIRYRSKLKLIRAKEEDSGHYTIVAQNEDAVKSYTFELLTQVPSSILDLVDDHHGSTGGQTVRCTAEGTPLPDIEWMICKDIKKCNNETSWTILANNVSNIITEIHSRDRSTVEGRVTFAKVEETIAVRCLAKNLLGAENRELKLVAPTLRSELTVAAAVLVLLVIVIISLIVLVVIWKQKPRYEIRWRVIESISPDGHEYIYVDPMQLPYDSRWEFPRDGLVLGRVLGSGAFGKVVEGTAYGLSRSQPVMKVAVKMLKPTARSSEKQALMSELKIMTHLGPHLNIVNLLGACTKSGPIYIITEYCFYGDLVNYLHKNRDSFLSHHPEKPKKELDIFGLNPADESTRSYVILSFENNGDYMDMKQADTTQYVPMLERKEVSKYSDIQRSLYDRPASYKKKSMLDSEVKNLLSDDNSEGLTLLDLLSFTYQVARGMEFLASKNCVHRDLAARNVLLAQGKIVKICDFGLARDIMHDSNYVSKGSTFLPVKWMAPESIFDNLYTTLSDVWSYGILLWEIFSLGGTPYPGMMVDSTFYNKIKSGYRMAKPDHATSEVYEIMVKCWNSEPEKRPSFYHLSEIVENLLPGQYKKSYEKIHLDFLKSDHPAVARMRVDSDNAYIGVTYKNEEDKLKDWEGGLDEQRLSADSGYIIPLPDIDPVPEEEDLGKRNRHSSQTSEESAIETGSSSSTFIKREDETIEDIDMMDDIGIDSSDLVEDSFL
Chain of Dual specificity mitogen-activated protein kinase kinase 1 (Homo sapiens) (Q02750 whole entry): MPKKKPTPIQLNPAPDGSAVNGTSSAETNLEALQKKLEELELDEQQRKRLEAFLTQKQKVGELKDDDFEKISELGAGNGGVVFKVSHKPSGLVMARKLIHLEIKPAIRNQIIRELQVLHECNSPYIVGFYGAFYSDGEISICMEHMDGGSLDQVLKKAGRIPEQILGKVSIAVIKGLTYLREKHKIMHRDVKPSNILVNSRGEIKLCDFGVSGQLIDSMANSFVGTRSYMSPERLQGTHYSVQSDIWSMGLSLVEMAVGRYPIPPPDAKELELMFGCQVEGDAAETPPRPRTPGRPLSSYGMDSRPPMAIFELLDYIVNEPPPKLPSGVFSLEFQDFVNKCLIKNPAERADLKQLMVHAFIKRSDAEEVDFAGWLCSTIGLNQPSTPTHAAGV

`COc1ccc(-c2c[nH]c3ncc(-c4ccc(C(=O)N5CCOCC5)c(N)c4)cc23)cc1OC`: the IC50 in test [1] amounted to 0.0085 µM; in test [2] it was 9.14 µM; in [3], 2.01 µM. Moreover, the residual activity in test [4] was 76%; in test [5], 82%; in test [6] it was 100%; in [7], 59%; in test [8], 0.25%; in [9] it was 96%. Further, the residual activity stood at 0.75% in test [10]; 94% in test [11]; 36% in test [12]; 53% in test [13]; 25% in test [14].
In the case of `COc1ccc(-c2cnc3[nH]cc(-c4ccc(OC)c(OC)c4)c3c2)cc1OC`, the IC50 in [1] was 0.0021 µM; in test [15], more than 10 µM; in test [2], 0.142 µM; in test [3] it was 0.76 µM. Moreover, the inhibition entry in test [16] and in test [17] was “Dose-dependent effect” each time. For the same compound, the Activity in [18] was 0.732%. Further, the inhibition entry in test [19] is “Active”. Further, the residual activity in [4] was determined as 48%; in test [5] it was 85%; in test [6], 100%; in test [7], 74%; in test [8], 0.2%; in test [9], 100%. Further, the residual activity is 12% in [10]; 96% in [11]; 16% in test [12]; 35% in [13]; 16% in [14].
In the case of `COc1cc(-c2c[nH]c3ncc(-c4cccc(N)c4)cc23)cc(OC)c1OC`, the IC50 in test [1] stood at 0.0977 µM; in test [3] it was 0.81 µM. Besides, in test [19], the inhibition entry is “Active”. The residual activity in test [4] was determined as 53%; in [5] it was 85%; in test [6], 83%; in [7], 85%; in test [8] it was 86%; in test [9], 100%. Moreover, the residual activity was determined as 22% in [10]; 100% in [11]; 65% in test [12]; 80% in [13]; 85% in test [14].
For the compound `COc1ccc(-c2c[nH]c3ncc(-c4cc(OC)c(OC)c(OC)c4)cc23)cc1OC`, the IC50 in test [1] was 0.0088 µM; in test [2], 2.75 µM; in [3], 0.91 µM. In addition, the inhibition result in test [19] was “Active”. Further, the residual activity amounted to 42% in test [4]; 95% in [5]; 100% in test [6]; 78% in test [7]; 0.95% in test [8]; 91% in test [9]. Moreover, the residual activity in [10] stood at 69%; in test [11] it was 100%; in test [12] it was 59%; in test [13], 86%; in test [14], 25%.
In the case of `COc1ccc(-c2cnc3[nH]cc(-c4ccc(OC)c(OC)c4)c3c2)cc1N`, the IC50 is 0.0256 µM in [1], more than 10 µM in test [2] and 0.87 µM in test [3]. Also, the inhibition result in test [19] is “Active”. Moreover, the residual activity stood at 65% in test [4]; 81% in test [5]; 100% in test [6]; 76% in test [7]; 2.4% in [8]; 79% in test [9]. Also, the residual activity was 31% in [10]; 93% in [11]; 21% in test [12]; 51% in [13]; 51% in test [14].
